In ChEMBL document CHEMBL1154114, “7-((4-Substituted)piperazin-1-yl) derivatives of ciprofloxacin: synthesis and in vitro biological evaluation as potential antitumor agents” (Bioorg Med Chem, 2009):

Columns and labels:
A549 = assay: Antitumor activity against human A549 cells after 5 days by MTT assay; type: functional, cell-based; conditions: A549, 120 h
Outline: (§1)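 Five human cancer lines (prostate PC-3, glioblastoma U373-MG, colorectal LoVo, NSCLC A549, breast MCF-7) plated at 10⁴ to 3×10⁴ cells/mL depending on cell type, allowed 24 h to attach, then cultured 120 h with or without drug at nine concentrations. MTT reduction to formazan read at 570 nm (reference 630 nm).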

PC-3 = assay: Antitumor activity against human PC3 cells after 5 days by MTT assay; type: functional, cell-based; conditions: PC-3, 120 h; outline: as §1
MCF7 = assay: Antitumor activity against human MCF7 cells after 5 days by MTT assay; type: functional, cell-based; conditions: MCF7, 120 h; outline: as §1
LoVo = assay: Antitumor activity against human LoVo cells after 5 days by MTT assay; type: functional, cell-based; conditions: 120 h; outline: as §1
[1] = Antitumor activity against human U373MG cells after 5 days by MTT assay; type: functional, cell-based, U-373MG ATCC; conditions: U373 MG, 120 h; outline: as §1
HeLa = assay: Inhibition of human HeLa cell proliferation; type: functional, cell-based
[2] = Toxicity in ip dosed B6D2F1 mouse assessed as maximum tolerated dose after 28 days; type: organism-based; conditions: in vivo
Outline: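 Healthy mice, three per group, each given a single ip dose and observed for up to 28 days. The MTD index is the highest single dose given without causing any deaths in the group.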

[3] = Stability in phosphate buffer of pH 7.4 after 6 days; type: physicochemical; conditions: read-out: Stability
Outline: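 Compound dissolved at 1 mM in DMSO, diluted with phosphate buffer pH 7.4 to 1 mL, incubated sealed at 37 °C for 6 days. A t0 aliquot was held at 4 °C. HPLC with 280 nm detection and duplicate injections, with expected degradation products as references. Stability is taken as compound peak area over (compound + degradation product) peak area.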

CHO [4] = assay: Inhibition of verapamil-resistant CHO cell proliferation by colony-forming assay; type: cell-based; conditions: Cricetulus griseus
CHO [5] = assay: Inhibition of CHO cell proliferation by colony-forming assay; type: cell-based; conditions: Cricetulus griseus
Drosophila melanogaster = assay: Inhibition of Drosophila melanogaster DNA topoisomerase 2-mediated pBR322 DNA relaxation by agarose gel electrophoresis
MC3T3-E1 = assay: Inhibition of mouse MC3T3-E1 cell proliferation after 48 to 72 hrs; type: functional, cell-based
[6] = Inhibition of mouse NIH/3T3 cell proliferation by MTT assay; type: cell-based; conditions: NIH3T3

Row | SMILES | IC50 (A549) [µM] | IC50 (PC-3) [µM] | IC50 (MCF7) [µM] | IC50 (LoVo) [µM] | IC50 [1] [µM] | IC50 (HeLa) [µM] | MTD at 672 h [2] [mg/kg] | remaining at 144 h [3] [%] | IC50 (CHO [4]) [µM] | IC50 (CHO [5]) [µM] | Activity (Drosophila melanogaster) [µM] | IC50 (MC3T3-E1) [nM] | IC50 [6] [µM]
1 | CCCCCCCCCCOC(=O)N1CCN(c2cc3c(cc2F)c(=O)c(C(=O)O)cn3C2CC2)CC1 | 44 | 24 | 20 | 32 | 401 |  |  |  |  |  |  |  | 
2 | COc1c(N2CCNC(C)C2)c(F)cc2c(=O)c(C(=O)O)cn(C3CC3)c12 (stereo not drawn) [GATIFLOXACIN] |  |  |  |  |  | 400 |  |  |  |  |  |  | 
3 | CCCCCCC(=O)N1CCN(c2cc3c(cc2F)c(=O)c(C(=O)O)cn3C2CC2)CC1 | 808 | 779 | 754 | 793 | 729 |  | > 80 | 100 |  |  |  |  | 
4 | O=C(O)c1cn(C2CC2)c2cc(-c3ccc(O)cc3)c(F)cc2c1=O |  |  |  |  |  |  |  |  | 40 | 20 | 130 |  | 
5 | CCCCCC(=O)OCC(=O)N1CCN(c2cc3c(cc2F)c(=O)c(C(=O)O)cn3C2CC2)CC1 | 20 | 14 | 72 | 27 | 28 |  |  | > 99 |  |  |  |  | 
6 | CCCCCCCCCOC(=O)N1CCN(c2cc3c(cc2F)c(=O)c(C(=O)O)cn3C2CC2)CC1 | 38 | 30 | 35 | 30 | 283 |  |  |  |  |  |  |  | 
7 | CCCC(=O)N1CCN(c2cc3c(cc2F)c(=O)c(C(=O)O)cn3C2CC2)CC1 | 697 | 85 | 172 | 148 | 104 |  |  |  |  |  |  |  | 
8 | CCCCCCCCCCCC(=O)N1CCN(c2cc3c(cc2F)c(=O)c(C(=O)O)cn3C2CC2)CC1 | 7 | 4 | 108 | 45 | 18 |  |  |  |  |  |  |  | 
9 | O=C(O)c1cn(C2CC2)c2cc(N3CCN(C(=O)CO)CC3)c(F)cc2c1=O | 456 | 433 | 985 | 408 | 294 |  |  |  |  |  |  |  | 
10 | CCOC(=O)N1CCN(c2cc3c(cc2F)c(=O)c(C(=O)O)cn3C2CC2)CC1 | > 1000 | 385 | 455 | 272 | 228 |  | > 80 | 100 |  |  |  |  | 
11 | CCCCC(=O)N1CCN(c2cc3c(cc2F)c(=O)c(C(=O)O)cn3C2CC2)CC1 | 64 | 73 | 316 | 87 | 86 |  |  |  |  |  |  |  | 
12 | CCCCCCCCCC(=O)N1CCN(c2cc3c(cc2F)c(=O)c(C(=O)O)cn3C2CC2)CC1 | 3 | 4 | 20 | 7 | 5 |  | > 80 | 100 |  |  |  |  | 
13 | CC(=O)N1CCN(c2cc3c(cc2F)c(=O)c(C(=O)O)cn3C2CC2)CC1 | 584 | 680 | 803 | 323 | 535 |  |  |  |  |  |  |  | 
14 | N[C@@H]1[C@H]2CN(c3nc4c(cc3F)c(=O)c(C(=O)O)cn4-c3ccc(F)cc3F)C[C@@H]12 [TROVAFLOXACIN] |  |  |  |  |  |  |  |  |  |  |  | < 1200 | 
15 | CCCCCCCCC(=O)OCC(=O)N1CCN(c2cc3c(cc2F)c(=O)c(C(=O)O)cn3C2CC2)CC1 | 216 | 257 | 255 | 267 | 272 |  |  |  |  |  |  |  | 
16 | CCCCCCCCCC(=O)OCC(=O)N1CCN(c2cc3c(cc2F)c(=O)c(C(=O)O)cn3C2CC2)CC1 | 273 | 416 | 353 | 317 | 291 |  |  |  |  |  |  |  | 
17 | CCCC(=O)OCC(=O)N1CCN(c2cc3c(cc2F)c(=O)c(C(=O)O)cn3C2CC2)CC1 | 456 | 715 | 1000 | 613 | 586 |  |  | 100 |  |  |  |  | 
18 | CCCCCCCCCCCCCCCC(=O)N1CCN(c2cc3c(cc2F)c(=O)c(C(=O)O)cn3C2CC2)CC1 |  |  |  |  |  |  |  | 100 |  |  |  |  | 
19 | CCn1cc(C(=O)O)c(=O)c2cc(F)c(N3CCNC(C)C3)c(F)c21 (stereo not drawn) [LOMEFLOXACIN] |  |  |  |  |  | 410 |  |  |  |  |  |  | 483
20 | CCCCCCCCOC(=O)N1CCN(c2cc3c(cc2F)c(=O)c(C(=O)O)cn3C2CC2)CC1 | 21 | 24 | 23 | 43 | 79 |  | > 80 | 100 |  |  |  |  | 
